Assay outcomes deposited in PubChem by several laboratories.
14-3-3 Bad inh: disrupts binding of bovine 14-3-3 zeta to phospho-Bad peptide | P63103 | TR-FRET 14-3-3zeta/Dy647-pBad peptide displacement, 1 h | inhibition, % at 21.7 µM | 220,000 compounds, 0.71% hits | AID 781;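 active means inhibition above about 70%, limit read from the data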;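 further: 0% = full 14-3-3 plus peptide FRET controls and 100% = background without 14-3-3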
Target sequence (P63103 whole entry, looked up): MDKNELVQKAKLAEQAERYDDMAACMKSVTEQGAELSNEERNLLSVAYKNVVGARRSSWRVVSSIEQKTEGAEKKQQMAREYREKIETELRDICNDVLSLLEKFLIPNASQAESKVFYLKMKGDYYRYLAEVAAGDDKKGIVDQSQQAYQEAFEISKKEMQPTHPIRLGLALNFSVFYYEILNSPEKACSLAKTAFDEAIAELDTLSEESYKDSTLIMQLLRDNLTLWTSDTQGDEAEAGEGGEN
eIF4E-4G inh: inhibitors of eIF4E and eIF4G interaction in translation initiation; inhibition, % at 21.7 µM; P63073+Q04637; TR-FRET eIF4E-eIF4GI(517-606) binding, 2 h; 220,000 compounds, 0.37% hits; AID 782;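 active means inhibition above about 30%, limit read from the data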;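 further: 0% = full FRET control wells and 100% = background wells lacking eIF4GI fragment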
PERK inh: human PERK inhibition, primary cell-based screen | Q9NZJ5 | CHO PERK-DD fusion, SEAP luminescence translation reporter | inhibition, % at 5.6 µM | 220,000 compounds, 0.17% hits | AID 1416;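 active means inhibition above the mean inhibition of all tested compounds plus 3 SD, set separately per screening campaign, cut at about 2.9% in these data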;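 further: PERK kinase domain activated by AP20187 dimerizer at 100 nM; 0% = DMSO with dimerizer and 100% = rapamycin at 8.4 µM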
Calb biofilm kill: mixtures killing C. albicans biofilm. C. albicans biofilm persisters + clotrimazole, fluorescence viability; primary screen in compound mixtures of four per well. inhibition, % at 7.6 µM. 120,000 compounds, 0.02% hits;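 active means inhibition above 30.3% in the primary screen of four-compound pools, then above 30% when the compound was retested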;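 further: compounds exposed to preformed 24 h biofilms for 48 h; 0% = untreated biofilm control and 100% = clotrimazole plus chlorhexidine kill blank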
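Test system: C. albicans CAF4-2 wild-type biofilms; buffer or medium: RPMI/MOPS medium, pH 7.0; schedule: 24 h biofilm formation, then 48 h compound exposure, 37 °C; detection: Alamar Blue fluorescence; measure: percent inhibition of biofilm viability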
p97 ATPase inh: human p97 ATPase inhibition | P55072 | 220,000 compounds, 0.42% hits | AID 1481 | inhibition, % at 8 µM | recombinant p97 ATPase, Kinase-Glo ATP luminescence, 3 h; in the data active means inhibition above about 15%;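 further: 0% = DMSO vehicle and 100% = wells lacking enzyme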
Hck-Nef inh: human Hck-Nef kinase inhibition; P08631; 220,000 compounds, 0.68% hits; Recombinant Hck-YEEI plus Nef, Z-Lyte FRET kinase assay; inhibition, % at 20 µM;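 active means Hck-Nef kinase inhibition above about 50%, limit read from the data; inactive means inhibition below that limit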;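 further: 0% = DMSO with Hck plus Nef and 100% = Hck alone without Nef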
Hck-Nef confirm: confirmation of Hck-Nef kinase inhibitors. AID 463188. 1,300 compounds, 28% hits. Recombinant Hck-YEEI:Nef, Z-Lyte FRET kinase assay. shares compounds with Hck-Nef inh. calls only at 10 µM;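 active means average inhibition of at least 50%, with Z-scores no higher than 3 in both the phospho-tyrosine peptide and fluorescence counterscreens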
Numbers without * were called inactive; i = inactive; nt = not tested or not shown; + = active, no number; [ ] = remark or other dose. In the library only some 2.2% were active in any assay of this set; here they are far more common.

SMILES	14-3-3 Bad inh	eIF4E-4G inh	PERK inh	Calb biofilm kill	p97 ATPase inh	Hck-Nef inh	Hck-Nef confirm
Cc1cc(C)c2oc(C(=O)Nc3ccc(S(=O)(=O)Nc4nccs4)cc3)cc(=O)c2c1	1	-3	0	14	6	51*	i
C=CC[n+]1c(-c2ccc(C)cc2)csc1Nc1ccc(NC(C)=O)cc1	4	2	0	14	-3	-9	nt
C/C(=N\Nc1ccc(S(=O)(=O)N2CCOCC2)cc1[N+](=O)[O-])C(C)C	-6	-2	1	4	2	5	nt
COc1cc2ncnc(NCc3ccc(C)cc3)c2cc1OC	12	-10	0	nt	1	3	nt
NS(=O)(=O)c1ccc(N2N=C(c3ccccc3)CC2c2ccccc2)cc1 (stereo not drawn)	-4	5	0	14	-3	35	nt
Cc1cc(/C=C(\C#N)C(=O)NCc2ccco2)c(C)n1C1CCCC1	4	5	-1	nt	-5	14	nt
C(=N\Nc1ccccn1)/c1c[nH]c2ccccc12	-3	-3	1	15	3	51*	i
C=C1CCN(C(C(=O)OC)C(C)C)S(=O)(=O)c2ccccc21 (stereo not drawn)	-4	-4	nt	15	nt	27	nt
Cc1ccc(NS(=O)(=O)c2ccc(C(=O)N3CCN(c4ccccn4)CC3)cc2)cc1	3	-9	-1	nt	1	80*	i
COc1cc2c(cc1OC)-c1cc(NCc3ccccn3)nc(=O)n1CC2	91*[fluorescence artefact?]	88*	1	nt	2	3	nt
Nc1ccccc1-c1nnc(SCc2ccccc2F)[nH]c1=O	-6	33*[fluorescence artefact?]	1	nt	5	1	nt
COC(=O)c1cc(=O)n(Cc2ccc3c(c2)OCO3)c(=Nc2ccc(F)c(Cl)c2)s1	5	9	2.9*	nt	4	3	nt
O=C(NCCN1C(=O)S/C(=C\c2ccccc2F)C1=O)C1CCCN1C(=O)c1cccs1 (stereo not drawn)	-4	-1	0	13	2	-1	nt
COc1cc(-c2nc(-c3ccc(NC(=O)c4ccc5c(c4)OCO5)cc3)no2)cc(OC)c1OC	44	-2	0	nt	2	84*	+
CCCCCCC(=O)N1C/C=C\C(c2ccc(OC)cc2)N(Cc2ccc(F)cc2)C(=O)[C@H]1Cc1ccccc1 (stereo partly drawn)	-6	-1	nt	14	nt	28	nt
CCOC(=O)N1CCN(C(=O)c2ccc3c(SCC(=O)O)c4c(nc3c2)CCCC4)CC1	6	-1	0	nt	2	18	nt
O=C1ON=C(c2ccccc2)/C1=C\c1ccco1	-2	2	2	11	3	54*	i
CCN1CCN(S(=O)(=O)c2cc(OC)ccc2OC)CC1	-2	-6	0	nt	3	6	nt
CCOC(=O)c1ccc2nc(CCC(=O)N[C@H](C(=O)OC)C(C)C)c(=O)n(CC)c2c1	-19	7	1	2	3	20	nt
CC1CCc2nc(N)c(C#N)c(-c3ccncc3)c2C1 (stereo not drawn)	nt	nt	-1	nt	5	2	nt
CCOc1cc(/C=C2\N=C(SCC)SC2=O)cc([N+](=O)[O-])c1OC(C)=O	13	3	0	nt	4	95*	+
Cc1cccc(-n2c(=S)[nH]c3sc4c(c3c2=O)CCc2ccccc2-4)c1	-20	-4	3	17	3	9	nt
COC(=O)N/N=C/c1cc(N=Nc2ccccc2Cl)ccc1O	16	5	0	31	-5	31	nt
C=CCN1C(=NC(=O)CC)SC2CS(=O)(=O)CC21 (stereo not drawn)	4	0	1	nt	2	0	nt
Fc1cccc(-n2c(-c3cccs3)nc3nc4ccccc4nc32)c1	40	9	1	25	6	59*	i
SMILES	14-3-3 Bad inh	eIF4E-4G inh	PERK inh	Calb biofilm kill	p97 ATPase inh	Hck-Nef inh	Hck-Nef confirm
CNc1nc(-c2cccs2)cc(C(F)(F)F)c1C#N	-3	0	1	24	7	104*	i
COc1ccc(C(=O)Nc2cc(C(F)(F)F)ccc2Cl)cc1OC	3	-1	0	nt	-2	0	nt
CSc1nc(SCCO)c2sc3nc(-c4ccco4)c4c(c3c2n1)CC(C)(C)OC4	18	12	1	nt	7	78*	i
N#Cc1c(-c2ccncc2)c2c([nH]c1=O)-c1ccccc1OC2	5	1	1	24	5	70*	i
Cc1ccc(C2(C(F)(F)F)NC(=O)N3CCCN=C3S2)cc1 (stereo not drawn)	-7	4	1	nt	-1	-2	nt
CC(C)c1ccc(C2NC(=O)CCC2[N+](=O)[O-])cc1 (stereo not drawn)	-8	0	1	27	7	20	nt
O=c1cc(CCl)nc2sc3ccccc3n12	56	40*	2	29	0	61*	i
Cc1ccc(NC(=O)Nc2sc(=S)n(C)c2C)cc1	15	1	0	nt	4	92*	i
Cc1cc(-c2csc(NC(=O)c3cc4ccccc4o3)n2)c(C)n1C	3	-6	0	nt	3	59*	i
Cn1c(/C=N/Nc2nc3ccccc3[nH]2)nc2ccccc21	-8	-3	-1	13	-3	2	nt
COC(=O)C1=CN(CCOC23CC4CC(CC(C4)C2)C3)C=C(C(=O)OC)C1c1ccsc1	-7	0	0	2	-4	70*	i
COc1ccc2nc3cccc(OC)c3nc2c1	-5	4	0	4	4	3	nt
COc1ccccc1/C=C/C=N/NC(=O)c1cc(-c2ccco2)[nH]n1	12	8	2	17	10	59*	i
COc1ccc(C(=O)CN2CCN(S(=O)(=O)c3cccc([N+](=O)[O-])c3)CC2)cc1	8	-1	0	5	1	2	nt
Cc1nn(CC(=O)Nc2ccc3c(c2)oc2ccccc23)c(=O)c2ccccc12	66	5	1	nt	0	51*	i
CCSc1nnc(CNc2ccc(F)cc2)n1CC1CCCO1 (stereo not drawn)	-9	-1	1	nt	4	2	nt
Cn1nc(Oc2ncc(C(F)(F)F)cc2Cl)cc1C(F)(F)F	-9	-2	0	14	2	54*	i
CCS(=O)(=O)CCSc1nc2ccccc2s1	17	-2	-1	nt	-7	-1	nt
Cc1ccc(CSc2nnc([C@@H]3CCCN3C(=O)OC(C)(C)C)o2)cc1	-1	-4	0	14	-10	6	nt
CCOc1ccc(-c2nc(=S)[nH][nH]2)cc1	-4	52*	3	nt	6	1	nt
Cc1nccn1CC(=O)N/N=C/c1cccc(O)c1	-10	4	0	13	0	-1	nt
